Test results reported in ChEMBL document CHEMBL3612009, “Synthesis and structure-activity relationship study of a new series of antiparasitic aryloxyl thiosemicarbazones inhibiting Trypanosoma cruzi cruzain” (Eur J Med Chem, 2015).
Activity calls are given as the source filed them. The calls are words filed in the database; no cut-off is given here.

Columns and labels:
[1] = system: Trypanosoma cruzi; assay: Antitrypanosomal activity against amastigote and trypomastigote forms of Trypanosoma cruzi Tulahuen expressing beta-galactosidase gene infected in mouse L-929 cells assessed as inhibition of parasite growth at 100 uM after 7 days by colorimetric betagalactosidase assay; assay type: functional; conditions: L929, 168 h
[2] = Cytotoxicity against mouse L929 cells assessed as cell viability after 96 hrs by alamarBlue assay; assay type: cell-based
Summary of the method: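 Uninfected L-929 cells at the same cell number and timing as the beta-galactosidase assay; increasing concentrations starting at the T. cruzi IC50, quadruplicate. After 96 h, alamarBlue added; absorbance at 570 and 600 nm read 6 h later. Viability as % reduction versus untreated; CC50 by linear interpolation.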

[3] = Cytotoxicity against BALB/c mouse splenocytes assessed as maximum non-toxic concentration by measuring [3H]-thymidine incorporation after 24 hrs by liquid scintillation counting; assay type: cell-based, Splenocyte
Summary of the method: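 BALB/c splenocytes, 5 x 10^6 cells/well, given compounds at 1.23, 3.7, 33.33 and 100 µg/mL, 1% DMSO final, triplicate; 24 h at 37 °C, 5% CO2. Then 1.0 µCi [3H]-thymidine added; cells harvested and counted by liquid scintillation. Highest non-cytotoxic concentration taken from % incorporation.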

[4] = system: Trypanosoma cruzi; assay: Antiparasitic activity against trypomastigotes of Trypanosoma cruzi Y assessed as induction of parasite death after 24 hrs using propidium iodide staining after 24 hrs by flow cytometry analysis; assay type: functional, organism-based
Summary of the method: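 Y strain trypomastigotes (4x10^5) in RPMI-1640 + 10% FBS exposed to 0.5 or 5.0 µM of each thiosemicarbazone, benznidazole 25 µM, or Triton X-100, for 24 h at 37 °C, 5% CO2. Then PI-stained and read by flow cytometry, at least 10,000 events. Two independent experiments, duplicates.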

[5] = system: Trypanosoma cruzi; assay: Antiparasitic activity against epimastigotes of Trypanosoma cruzi Dm28c assessed as reduction of parasite count after 5 days; assay type: functional; conditions: 120 h
[6] = Selectivity index, ratio of CC50 for mouse L929 cells to IC50 for amastigote and trypomastigote forms of Trypanosoma cruzi Tulahuen; assay type: functional
Summary of the method: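 SI = CC50 in uninfected L-929 fibroblasts (alamarBlue, 96 h) divided by IC50 against intracellular amastigote/trypomastigote forms (beta-galactosidase assay, 7 days).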

[7] = biological target: Cruzipain (Trypanosoma cruzi) (UniProt P25779); assay: Inhibition of Trypanosoma cruzi catalytic activity of cruzain using Z-FR-AMC as substrate at 50 uM after 10 mins by fluorescence assay
Sequence of Cruzipain (Trypanosoma cruzi) (P25779 123-467 limits assumed): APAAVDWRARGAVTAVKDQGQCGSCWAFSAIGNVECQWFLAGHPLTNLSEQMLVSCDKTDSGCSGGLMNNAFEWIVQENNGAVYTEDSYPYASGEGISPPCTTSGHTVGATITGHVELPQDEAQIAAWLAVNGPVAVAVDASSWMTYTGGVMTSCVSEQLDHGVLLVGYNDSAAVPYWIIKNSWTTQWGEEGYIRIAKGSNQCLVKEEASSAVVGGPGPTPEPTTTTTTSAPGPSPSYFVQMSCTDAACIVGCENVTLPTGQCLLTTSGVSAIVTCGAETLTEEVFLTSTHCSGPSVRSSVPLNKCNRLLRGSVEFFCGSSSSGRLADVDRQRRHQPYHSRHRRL

[8] = system: Trypanosoma cruzi; assay: Antiparasitic activity against trypomastigotes of Trypanosoma cruzi Y assessed as reduction of parasite count after 24 hrs; assay type: functional
[9] = system: Trypanosoma cruzi; assay: Antiparasitic activity against trypomastigotes of Trypanosoma cruzi Y assessed as induction of parasite death at 5 uM after 24 hrs using propidium iodide staining after 24 hrs by flow cytometry analysis; assay type: functional
Summary of the method: (§1)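 Y strain trypomastigotes (4x10^5) in RPMI-1640 with 10% FBS, exposed to test agent for 24 h at 37 °C, 5% CO2; then stained with propidium iodide and analysed by flow cytometry, at least 10,000 events. Read-out is % PI-positive cells versus untreated parasites; Triton X-100 as positive control. Two independent experiments, each concentration in duplicate.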

[10] = system: Trypanosoma cruzi; assay: Antiparasitic activity against trypomastigotes of Trypanosoma cruzi Y assessed as induction of parasite death at 0.5 uM after 24 hrs using propidium iodide staining after 24 hrs by flow cytometry analysis; assay type: functional; summary of the method: as §1
[11] = system: Trypanosoma cruzi; assay: Antitrypanosomal activity against amastigote and trypomastigote forms of Trypanosoma cruzi Tulahuen expressing beta-galactosidase gene infected in mouse L-929 cells assessed as inhibition of parasite growth after 7 days by colorimetric betagalactosidase assay; assay type: functional, organism-based; conditions: L929, 168 h
[12] = biological target: Cruzipain (Trypanosoma cruzi) (UniProt P25779); assay: Inhibition of Trypanosoma cruzi catalytic activity of cruzain using Z-FR-AMC as substrate at 100 uM after 10 mins by fluorescence assay
[13] = system: Trypanosoma cruzi; assay: Antiparasitic activity against trypomastigotes of Trypanosoma cruzi Y assessed as induction of parasite death at 25 uM after 24 hrs using propidium iodide staining after 24 hrs by flow cytometry analysis; assay type: functional; summary of the method: as §1
[14] = biological target: Cruzipain (Trypanosoma cruzi, UniProt P25779); assay: Inhibition of Trypanosoma cruzi catalytic activity of cruzain using Z-FR-AMC as substrate after 10 mins by fluorescence assay
Sequence of Cruzipain (P25779 whole entry): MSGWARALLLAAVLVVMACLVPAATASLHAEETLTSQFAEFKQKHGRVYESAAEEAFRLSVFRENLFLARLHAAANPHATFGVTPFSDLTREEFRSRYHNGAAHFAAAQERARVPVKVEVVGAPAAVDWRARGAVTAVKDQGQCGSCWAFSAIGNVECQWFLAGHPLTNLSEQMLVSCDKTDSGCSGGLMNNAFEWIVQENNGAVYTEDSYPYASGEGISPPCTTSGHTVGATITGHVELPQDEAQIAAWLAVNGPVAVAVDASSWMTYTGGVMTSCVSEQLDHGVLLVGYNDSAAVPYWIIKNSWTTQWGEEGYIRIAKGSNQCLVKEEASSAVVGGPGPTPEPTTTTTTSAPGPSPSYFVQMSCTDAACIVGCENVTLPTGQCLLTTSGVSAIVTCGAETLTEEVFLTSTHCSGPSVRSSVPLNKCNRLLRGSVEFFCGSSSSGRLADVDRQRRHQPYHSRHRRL

inhibition [12]	Structure (SMILES)	inhibition at 100 µM [1] [%]	CC50 at 96 h [2] [µM]	MNTC at 24 h [3] [µM]	inhibition [4]	IC50 [5] [µM]	Ratio CC50/IC50 [6]	inhibition [7] [%]	CC50 [8] [µM]	Activity [9] [%]	Activity [10] [%]	IC50 [11] [µM]	Activity [13] [%]	IC50 [14] [µM]
–	CC(C)c1ccc(OC/C(=N\NC(N)=S)c2ccc(Br)cc2)cc1	> 70	24.6	> 246	Dose-dependent effect	3.8	2	49.7	2.9	42.2	2.3	12.3	–	–
inactive	C/C(=N\NC(N)=S)C(C)Oc1ccccc1-c1ccccc1 (stereo not drawn)	–	–	–	–	–	–	–	–	–	–	–	–	–
inactive	CC(=O)Nc1ccc(OC(C)/C(C)=N/NC(N)=S)cc1 (stereo not drawn)	–	–	–	–	–	–	–	–	–	–	–	–	–
–	O=C(Cn1ccnc1[N+](=O)[O-])NCc1ccccc1 [BENZNIDAZOLE]	–	–	–	–	–	625	–	6.2	4.2	–	–	56.4	–
–	NC(=S)N/N=C(\COc1ccc(Cl)c(Cl)c1)c1ccc(Br)cc1	> 70	23.1	< 2.3	–	1.8	2.8	99.1	3	44.9	2.3	8.3	–	0.008
